Assay results taken from article PMC10731006 (Heliyon, 2023).
Values after ≈ are worked out from the molar mass of the structure shown. “Also recorded” adds a separate entry of the source.

How the values were obtained:
[1] = ABTS radical scavenging assay
[2] = system: Staphylococcus aureus (ATCC 10145); assay: Micro-broth dilution assay; format: cell-based; details: ATCC10145, read-out: MIC SA
[3] = DPPH radical scavenging assay
[4] = system: glioblastoma (U-87 MG) cells; assay: MTT cytotoxicity assay, U-87 MG; format: cell-based, human; details: for IC50: Homo sapiens, U-87 MG, 96 h, read-out: IC50 U87; for SI U87 (selectivity index): IC50 in HDF / IC50 in U87, 96 h
How it was run: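 U-87 MG cells were cultured in DMEM with 10% FCS, 2 mM L-glutamine and 1% penicillin-streptomycin at 37 °C, 5% CO2. Seeding was 1 × 10^4 cells/ml; after overnight adherence, test compound diluted in medium (six final levels, 1–600) was applied for 96 h alongside DMSO-matched and cisplatin controls. Read-out: MTT 5 mg/ml for 4 h, DMSO solubilisation, A540, in triplicate, IC50 fitted. SI = IC50 in HDF / IC50 in U87.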

[5] = system: Bacillus cereus (ATCC 11778); assay: Micro-broth dilution assay; format: cell-based; details: ATCC11778, read-out: MIC BC
[6] = system: cancer cell lines (U87, MCF-7 and A549) compared to normal cells (HDF); assay: MTT cytotoxicity, cancer cell lines compared to normal cells; format: cell-based, human; details: 96 h treatment
How it was run: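 A549 and MCF7 grown in RPMI 1640, HDF and U87 in DMEM, each with 10% FCS, 2 mM L-glutamine, 1% pen-strep, 37 °C, 5% CO2. Cells at 1 × 10^4 cells/ml were adhered overnight, then exposed 96 h to test compound (final 1–600 […] in medium). Controls were blank, untreated, DMSO-matched and cisplatin (1–100 μM/mL). MTT 5 mg/ml for 4 h; DMSO-solubilised formazan read at 540 nm, triplicate. IC50 from curve fitting; selectivity index = HDF IC50 / cancer-line IC50.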

[7] = system: Escherichia coli (ATCC 25922); assay: Micro-broth dilution assay; format: cell-based; details: ATCC25922, read-out: MIC EC
B. subtilis (ATCC 6633) [8] = assay: Micro-broth dilution assay; format: cell-based; details: Bacillus subtilis, ATCC6633, read-out: MIC BS
[9] = system: non-small cell lung cancer (A549) cells; assay: MTT cytotoxicity assay, A549; format: cell-based, human; details: for IC50: Homo sapiens, A549, 96 h, read-out: IC50 A549; for SI A549 (selectivity index): IC50 in HDF / IC50 in A549, 96 h
How it was run: (§1)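 Cells were grown in RPMI 1640 with 10% FCS, 2 mM L-glutamine and 1% penicillin-streptomycin at 37 °C under 5% CO2. They were seeded at 1 × 10^4 cells/ml, left overnight to adhere, and exposed 96 h to test compound diluted in medium (six final levels, 1–600), with DMSO-matched and cisplatin controls. MTT at 5 mg/ml was added for 4 h, formazan dissolved in DMSO, and A540 read, in triplicate. IC50 was fitted from the data. SI = IC50 in HDF / IC50 in this line.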

[10] = system: human dermal fibroblast (HDF, human dermal cell line); assay: MTT cytotoxicity assay, normal cells; format: cell-based; details: Homo sapiens, Fibroblast, 96 h, read-out: IC50 HDF
How it was run: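 Human dermal fibroblasts were maintained in DMEM with 10% FCS, 2 mM L-glutamine and 1% penicillin-streptomycin (37 °C, 5% CO2). They were seeded at 1 × 10^4 cells/ml, allowed to adhere overnight, then treated 96 h with serially diluted test compound (six final levels, 1–600) beside DMSO-matched vehicle and cisplatin controls. Then MTT 5 mg/ml was added for 4 h, formazan taken up in DMSO, and absorbance read at 540 nm, in triplicate. IC50 was fitted.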

[11] = system: breast cancer (MCF7) cells; assay: MTT cytotoxicity assay, MCF7; format: cell-based, human; details: for IC50: Homo sapiens, MCF7, 96 h, read-out: IC50 MCF-7; for SI MCF-7 (selectivity index): IC50 in HDF / IC50 in MCF-7, 96 h
How it was run: as §1

[12] = system: Pseudomonas aeruginosa (ATCC 13048); assay: Micro-broth dilution assay; format: cell-based; details: ATCC13048, read-out: MIC PA
[13] = system: Gram-positive and Gram-negative bacterial test strains; assay: Antibacterial activity, whole panel of test strains; format: cell-based
How it was run: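 Disc diffusion followed CLSI (2012). Test compound at 10, 50 and 100 μg/disc was loaded on 6-mm blank filter discs laid on Mueller Hinton agar seeded at 10^6 cells/ml. Strains were S. aureus ATCC 10145, B. cereus ATCC 11778, B. subtilis ATCC 6633, P. aeruginosa ATCC 13048 and E. coli ATCC 25922. Inhibition zones were recorded.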

[14] = system: Escherichia coli (ATCC 25922); assay: Agar diffusion test, E. coli; format: cell-based; details: ATCC25922, read-out: Zone of inhibition EC
[15] = system: Pseudomonas aeruginosa (ATCC 13048); assay: Agar diffusion test, P. aeruginosa; format: cell-based; details: ATCC13048, read-out: Zone of inhibition PA
[16] = system: Bacillus cereus (ATCC 11778); assay: Agar diffusion test, B. cereus; format: cell-based; details: ATCC11778, read-out: Zone of inhibition BC
B. subtilis (ATCC 6633) [17] = assay: Agar diffusion test, B. subtilis; format: cell-based; details: Bacillus subtilis, ATCC6633, read-out: Zone of inhibition BS

Row | SMILES | IC50 ± SD, ABTS [1] | % inhibition ±SD, ABTS ([1]; 5 μg/ml) | % inhibition ±SD, ABTS ([1]; 10 μg/ml) | % inhibition ±SD, ABTS ([1]; 25 μg/ml) | % inhibition ±SD, ABTS ([1]; 50 μg/ml) | % inhibition ±SD, ABTS ([1]; 100 μg/ml) | MIC [2] | IC50 ± SD, DPPH [3] | % inhibition ±SD, DPPH ([3]; 10 μg/ml) | % inhibition ±SD, DPPH ([3]; 25 μg/ml) | % inhibition ±SD, DPPH ([3]; 50 μg/ml) | % inhibition ±SD, DPPH ([3]; 100 μg/ml) | IC50 [4] | SI U87 (selectivity index) [4] | MIC [5] | MIC [7] | MIC (B. subtilis (ATCC 6633) [8]) | IC50 [9] | SI A549 (selectivity index) [9] | IC50 [10] | further results
1 | COC(=O)c1cn(C2CC2)c2cc(N3CCN(C(=O)c4c(C)nnn4-c4ccc(F)cc4)CC3)c(F)cc2c1=O [Compound 6f, methyl 7-(4-(1-(4-fluorophenyl)-4-methyl-1H-1,2,3-triazole-5-carbonyl)piperazin-1-yl)-1-cyclopropyl-6-fluoro-4-oxo-1,4-dihydroquinoline-3-carboxylate] | 39.2 ± 2.1 µg/mL (≈ 71.5 µM) | 13.3 ± 0.6% | 29.7 ± 0.7% | 46.1 ± 0.1% | 54.1 ± 0.7% | 64.2 ± 0.4% | > 500 µg/mL | 56.2 ± 2.1 µg/mL (≈ 102 µM) | 20.7 ± 0.8% | 39.5 ± 0.5% | 48.9 ± 0.4% | 66.9 ± 0.3% | 7.9 ± 2.3 µM | 18 | > 500 µg/mL | > 500 µg/mL | > 500 µg/mL | 104 ± 4.5 µM | 1.4 | 142 ± 4.1 µM | % inhibition ±SD, DPPH ([3]; 5 μg/ml): 10.6 ± 0.9%; cytotoxic / anti-proliferative activity in words [6]: significant cytotoxic activity against only U-87 and MCF-7 cancer cell lines; IC50 [11]: 10.6 ± 3 µM; SI MCF-7 (selectivity index) [11]: 13.3; MIC [12]: > 500 µg/mL; antibacterial activity in words [13]: deprived of any antibacterial activity
2 | COC(=O)c1cn(C2CC2)c2cc(N3CCN(C(=O)c4c(C)nnn4Cc4cccc(F)c4)CC3)c(F)cc2c1=O [Compound 6b, methyl 7-(4-(1-(3-fluorobenzyl)-4-methyl-1H-1,2,3-triazole-5-carbonyl)piperazin-1-yl)-1-cyclopropyl-6-fluoro-4-oxo-1,4-dihydroquinoline-3-carboxylate] | 35.3 ± 1.6 µg/mL (≈ 62.7 µM) | 11.8 ± 0.5% | 28.3 ± 0.4% | 43.4 ± 0.3% | 53.9 ± 0.8% | 72.9 ± 0.5% | > 500 µg/mL | 32.4 ± 1.1 µg/mL (≈ 57.6 µM) | 18.9 ± 0.3% | 40.6 ± 0.9% | 58.5 ± 0.6% | 84.1 ± 0.2% | 1.2 ± 0.8 µM | 142.3 | > 500 µg/mL | 500 µg/mL (≈ 889 µM) | > 500 µg/mL | 29.4 ± 6.2 µM | 5.8 | 171 ± 8.1 µM | cytotoxic / anti-proliferative activity in words [6]: remarkable anti-proliferative activity against all three cell-lines; also recorded: significant cytotoxic activity against all cancer cell lines; zone of inhibition at 100 µg/disc [14]: 10.6 ± 1.2 mm; zone of inhibition at 300 µg/disc [14]: 13.3 ± 1.5 mm; zone of inhibition at 500 µg/disc [14]: 14.7 ± 0.6 mm; IC50 [11]: 10.6 ± 2.3 µM; SI MCF-7 (selectivity index) [11]: 16.1; zone of inhibition at 100 µg/disc [15]: 12.3 ± 0.7 mm; zone of inhibition at 300 µg/disc [15]: 13.6 ± 0.6 mm; zone of inhibition at 500 µg/disc [15]: 15.3 ± 0.3 mm; MIC [12]: 500 µg/mL (≈ 889 µM); antibacterial activity in words [13]: activity against Gram-negative ones without inhibiting the Gram-positive test strains
3 | Cc1c(C)c2c(c(C)c1O)CCC(C)(C(=O)O)O2 (centres unmarked) [Trolox®, reference compound] | 2.7 ± 0.2 µg/mL (≈ 10.8 µM) | – | – | – | – | – | – | 5.2 ± 0.3 µg/mL (≈ 20.8 µM) | – | – | – | – | – | – | – | – | – | – | – | – | –
4 | COC(=O)c1cn(C2CC2)c2cc(N3CCN(C(=O)c4c(C)nnn4-c4ccc([N+](=O)[O-])cc4)CC3)c(F)cc2c1=O [Compound 6e, methyl 7-(4-(1-(4-nitrophenyl)-4-methyl-1H-1,2,3-triazole-5-carbonyl)piperazin-1-yl)-1-cyclopropyl-6-fluoro-4-oxo-1,4-dihydroquinoline-3-carboxylate] | 24.2 ± 1.0 µg/mL (≈ 42 µM) | 14.9 ± 1.4% | 37.0 ± 0.2% | 50.3 ± 0.5% | 71.2 ± 0.2% | 74.3 ± 0.4% | > 500 µg/mL | 18.5 ± 1.6 µg/mL (≈ 32.1 µM) | 33.8 ± 0.5% | 54.5 ± 0.4% | 60.7 ± 0.8% | 67.9 ± 0.6% | 45 ± 7.1 µM | 1.8 | > 500 µg/mL | > 500 µg/mL | > 500 µg/mL | 79 ± 4.7 µM | 1.1 | 83 ± 5.8 µM | % inhibition ±SD, DPPH ([3]; 5 μg/ml): 17.1 ± 0.6%; zone of inhibition at 100 µg/disc [16]: 10.3 ± 0.6 mm; zone of inhibition at 300 µg/disc [16]: 11.3 ± 0.6 mm; zone of inhibition at 500 µg/disc [16]: 13.3 ± 0.6 mm; zone of inhibition at 100 µg/disc (B. subtilis (ATCC 6633) [17]): 9.6 ± 0.6 mm; zone of inhibition at 300 µg/disc (B. subtilis (ATCC 6633) [17]): 13.1 ± 0.3 mm; zone of inhibition at 500 µg/disc (B. subtilis (ATCC 6633) [17]): 14.3 ± 0.6 mm; IC50 [11]: 58.6 ± 5.9 µM; SI MCF-7 (selectivity index) [11]: 1.4; MIC [12]: > 500 µg/mL
